Our source for the IC50 and LD50 values is ChEMBL document CHEMBL1221338, “New antitumoral agents I: In vitro anticancer activity and in vivo acute toxicity of synthetic 1,5-bis(4-hydroxy-3-methoxyphenyl)-1,4-pentadien-3-one and derivatives” (Bioorg Med Chem, 2010).

In series [1] the test system is UACC-62. Briefly: Antitumor activity against human UACC62 cells after 48 hrs by SRB assay. The series is classed as functional, cell-based. The settings on record: UACC-62, 48 h. An outline of the steps:
(§1)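 Human tumor lines in medium with 5% FBS and gentamicin, exposed in 96-well plates to four concentrations given in DMSO for 48 h at 37 °C, 5% CO₂. Cells fixed with trichloroacetic acid (added as 50% solution) for 30 min at 4 °C, washed, dried, stained with sulphorhodamine B. Protein content read at 540 nm.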
A general note: Sulforhodamine B stains cellular protein and so reports cell mass.

Series [2] deals with MCF7. The series can be described thus: Antitumor activity against human MCF7 cells after 48 hrs by SRB assay. The series is classed as functional, cell-based. Conditions: MCF7, 48 h. An outline of the steps:
as §1

A short description of series [3]: Antitumor activity against human NCI/ADR cells after 48 hrs by SRB assay. Conditions: NCI/ADR-RES. Type of series: functional, cell-based. An outline of the steps: as §1
A short description of series [4]: Antitumor activity against human 786-O cells after 48 hrs by SRB assay. Type of series: functional, cell-based. Conditions: 786-0, 48 h. An outline of the steps:
as §1

The test system of series [5] is NCI-H460. Briefly: Antitumor activity against human NCI-H460 cells after 48 hrs by SRB assay. The series is classed as functional, cell-based. Conditions: NCI-H460, 48 h. The method, boiled down:
as §1

Series [6] deals with K562. Briefly: Antitumor activity against human K562 cells after 48 hrs by SRB assay. Type of series: functional, cell-based. The settings on record: K562, 48 h. An outline of the steps:
as §1

Series [7] concerns PC-3. Briefly: Antitumor activity against human PC3 cells after 48 hrs by SRB assay. Conditions: PC-3, 48 h. Type of series: functional, cell-based. The method, boiled down:
as §1

In series [8] the test system is OVCAR-3. The series can be described thus: Antitumor activity against human OVCAR-3 cells after 48 hrs by SRB assay. The series is classed as functional, cell-based. Conditions: OVCAR-3, 48 h. The method, boiled down:
as §1

Series [9] has as its system HT-29. The series can be described thus: Antitumor activity against human HT-29 cells after 48 hrs by SRB assay. The series is classed as functional, cell-based. Conditions: HT-29, 48 h. An outline of the steps:
as §1

Series [10] concerns B16-F10. Briefly: Antiproliferative activity against mouse B16F10 cells after 24 hrs by MTT assay. The series is classed as functional, cell-based. The settings on record: B16-F10, 24 h. The method, boiled down:
(§2)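 Murine tumor cells grown to confluence, then exposed for 24 h to a range of concentrations diluted in Miglyol 810, with a Miglyol-only diluent control. MTT (5 mg/ml stock) added for 3 h at 37 °C, 5% CO₂. Plates centrifuged, supernatant removed, formazan dissolved in DMSO, absorbance read at 540 nm.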
On the technique in general: Formazan colour is commonly taken as a measure of viable cells.

For series [11], the system named is L1210. The series can be described thus: Antiproliferative activity against mouse L1210 cells after 24 hrs by MTT assay. Type of series: functional, cell-based. Conditions: L1210, 24 h. The method, boiled down: as §2
Series [12] in a line: Antiproliferative activity against mouse macrophages after 24 hrs by MTT assay. The series is classed as cell-based. Conditions: Macrophage. An outline of the steps: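 Peritoneal macrophages lavaged from anesthetized normal Balb-C mice with heparinized saline. Cells pelleted, resuspended in RPMI-1640 with 10% FBS at 10⁶/ml, plated, and exposed for 24 h to compound dilutions in Miglyol 810, with a diluent control. MTT (5 mg/ml stock) for 3 h at 37 °C, formazan dissolved in DMSO, read at 540 nm.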

Series [13] in a line: Toxicity in Swiss albino mouse for 14 days. The series is classed as organism-based. The settings on record: in vivo. An outline of the steps:
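Male albino Swiss mice (~25 g; 20 animals split equally into treated and control groups), acclimatised at least 7 days and fasted 12 h. Single intraperitoneal dose of 1, 2.5 or 5 g/kg body weight. Deaths and signs of toxicity observed for at least 14 days. LD50 by Litchfield and Wilcoxon's method; OECD425 protocol.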

Usually IC50 stands for the concentration that inhibits the measured activity by half. Read a low IC50 as inhibition by little substance. As for `COc1ccc(/C=C/C(=O)/C=C/c2ccc(OC)c(OC)c2)cc1OC`, the IC50 in series [1] worked out at 2.12 µM; in series [2] it was 2 µM; in series [3], 2.37 µM; in series [4], 3.36 µM; in series [5], 1.86 µM; in [6], 1.83 µM. The IC50 in series [7] came out at 2.32 µM; in series [8], 2.32 µM; in [9] it was 2.43 µM.

As usually defined, the LD50 is the dose at which mortality reaches 50%. Read a high LD50 as lower toxicity. `COc1cc(/C=C/C(=O)/C=C/c2ccc(O)c(OC)c2)ccc1O`: the IC50 in series [1] was found to be 0.09 µM; in [2], 0.12 µM; in [3] it was 0.83 µM; in series [4] it was 1.99 µM; in [5], 1.53 µM; in series [6], 1.84 µM. The half-maximal inhibitory concentration (IC50) in series [7] came to 1.25 µM; in series [8], 2.2 µM; in series [9] it was 2.3 µM; in [10] it was 21.5 µM; in series [11] it was 56.1 µM; in series [12], 51.8 µM. Also, the median lethal dose (LD50) at 336 h in series [13] was 8540 mg/kg.

As for `COc1cc(/C=C/C(=O)/C=C/c2ccc(OCC=C(C)C)c(OC)c2)ccc1OCC=C(C)C`, the IC50 in series [1] is 30.6 µM; in series [2], 18.2 µM; in [3] it was 7.22 µM; in [4], 7.87 µM; in series [5] it was 34.1 µM; in [6], 4.8 µM. Further, the IC50 in series [7] was determined as 60.5 µM; in series [8], 30.3 µM; in [9] it was 4.04 µM.

For the molecule `COc1cc(/C=C/C(=O)/C=C/c2ccc(OC(C)=O)c(OC)c2)ccc1OC(C)=O`, the concentration for half-maximal inhibition (IC50) in series [1] is 4.31 µM; in [2] it was 1.09 µM; in [3], 3.12 µM; in series [4], 0.66 µM; in series [5], 1.7 µM; in [6], 1.41 µM. For the same molecule, the IC50 in series [7] turned out to be 0.95 µM; in [8], 1.39 µM; in series [9], 1.48 µM; in series [10], 220 µM; in series [11], 246 µM; in [12], 275 µM. Further, in series [13], the LD50 at 336 h is 3680 mg/kg.

As for `COc1cc(/C=C/C(/C=C/c2ccc(O)c(OC)c2)=C(C#N)C#N)ccc1O`, the IC50 in series [1] worked out at 3.34 µM; in series [2] it was 5.24 µM; in series [3], 2.97 µM; in series [4] it was 7.14 µM; in series [5] it was 6.89 µM; in [6], 7.59 µM. In addition, the IC50 amounted to 4.25 µM in series [7], 115 µM in series [8] and 3.37 µM in [9].
